# Fh CTSL1 inh – counter-screen for PFM18AAP inhibitors: inhibitors of F. hepatica cathepsin L1; recombinant F. hepatica cathepsin L1, Z-Leu-Arg-MCA fluorescence; inhibition, % at 5.96 µM; hit rate 0.49% among 300,000; AID 1906;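 active = inhibition above the mean of all tested compounds plus 3 SD, set per screening campaign, cut at about 17% in these data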;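 note: 0% = plate median of test compound wells and 100% = 1 µM Z-Phe-Ala-diazomethylketone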
# UBC9 SUMO inh – SUMOylation inhibition | inhibition, % at 35 µM | hit rate 0.36% among 290,000 | AID 2006 | HTRF SUMOylation assay, SAE1/SAE2 + UBC9, in vitro; in the data active = inhibition above about 50%, passing the limit was not always enough; inconclusive = no clear call, values can overlap the other calls
# NSD2 HMT inh – NSD2 (human) methyltransferase inhibition. hit rate 0.54% among 310,000. O96028. NSD2 peptide methylation, AlphaScreen, 120 min. inhibition, % at 12.5 µM; in the data active = inhibition above about 50%
# Target sequence (O96028 whole entry, looked up): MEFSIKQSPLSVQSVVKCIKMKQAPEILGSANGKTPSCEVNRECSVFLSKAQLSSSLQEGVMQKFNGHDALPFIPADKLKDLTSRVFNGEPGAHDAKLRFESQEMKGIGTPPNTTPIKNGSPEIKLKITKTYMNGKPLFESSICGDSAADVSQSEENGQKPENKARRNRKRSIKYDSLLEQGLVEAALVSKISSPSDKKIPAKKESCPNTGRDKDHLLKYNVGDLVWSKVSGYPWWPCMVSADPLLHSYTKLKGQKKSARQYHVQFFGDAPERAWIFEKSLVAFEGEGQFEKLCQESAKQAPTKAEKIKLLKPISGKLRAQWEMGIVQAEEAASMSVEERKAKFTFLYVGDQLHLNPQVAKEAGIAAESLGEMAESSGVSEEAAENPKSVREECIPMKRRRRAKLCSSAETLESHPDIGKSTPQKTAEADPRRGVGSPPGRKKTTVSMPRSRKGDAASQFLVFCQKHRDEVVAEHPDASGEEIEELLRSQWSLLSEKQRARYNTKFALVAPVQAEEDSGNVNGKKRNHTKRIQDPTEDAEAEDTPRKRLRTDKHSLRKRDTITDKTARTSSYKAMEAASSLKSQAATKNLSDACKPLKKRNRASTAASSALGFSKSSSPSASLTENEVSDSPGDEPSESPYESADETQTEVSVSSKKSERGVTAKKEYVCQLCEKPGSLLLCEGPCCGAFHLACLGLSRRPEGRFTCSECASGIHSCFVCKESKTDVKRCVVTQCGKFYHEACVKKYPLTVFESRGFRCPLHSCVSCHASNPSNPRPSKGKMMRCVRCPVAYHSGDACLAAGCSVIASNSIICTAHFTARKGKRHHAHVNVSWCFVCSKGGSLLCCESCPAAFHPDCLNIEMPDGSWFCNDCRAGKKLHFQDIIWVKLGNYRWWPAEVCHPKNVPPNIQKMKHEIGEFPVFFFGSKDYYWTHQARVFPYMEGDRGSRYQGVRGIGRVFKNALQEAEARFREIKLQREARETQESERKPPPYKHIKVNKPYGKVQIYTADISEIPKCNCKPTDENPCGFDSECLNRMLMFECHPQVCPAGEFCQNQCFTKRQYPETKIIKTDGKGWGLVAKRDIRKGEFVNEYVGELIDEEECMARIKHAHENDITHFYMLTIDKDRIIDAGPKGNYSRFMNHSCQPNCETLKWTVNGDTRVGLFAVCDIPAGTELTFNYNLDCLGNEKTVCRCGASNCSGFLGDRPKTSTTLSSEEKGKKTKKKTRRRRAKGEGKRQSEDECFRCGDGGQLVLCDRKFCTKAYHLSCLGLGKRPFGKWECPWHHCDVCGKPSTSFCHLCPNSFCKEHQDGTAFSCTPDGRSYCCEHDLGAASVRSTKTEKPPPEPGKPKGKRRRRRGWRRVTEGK
# TDP2 inh – TDP2 (human) inhibition, absorbance primary screen | AID 720702 | recombinant TDP2, T5PNP hydrolysis, p-nitrophenol absorbance 415 nm | inhibition, % at 12.8 µM | hit rate 0.34% among 370,000 | O95551;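 active = inhibition above the mean of all tested compounds plus 3 SD, set per campaign, cut at about 25% in these data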;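 note: 0% = DMSO with enzyme and 100% = buffer with substrate but no TDP2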
#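 Test system: human TDP2 enzyme; Input: 120 nM TDP2 per well; Buffer or medium: Mg2+-containing Tris-HCl buffer, pH 7.5; Reagent: 5 mM T5PNP; Dosing: 12.8 µM single point, 1% DMSO; Incubation: reaction 2 h, 37 °C; Detection: p-Nitrophenol epi absorbance; Read-out: % inhibition relative to enzyme-containing and enzyme-free wells; Replicates: single well per compound.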
# TDP2 inh conf – confirmation of human TDP2 inhibitors; shares compounds with TDP2 inh; recombinant human TDP2, absorbance read-out; inhibition, % at 12.8 µM; hit rate 22% among 1,100; AID 743263; in the data active = inhibition above about 25%;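 note: 0% = vehicle with enzyme and 100% = no enzyme buffer only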
# Numbers without * were called inactive; ? = inconclusive; . = no result shown; ! = not confirmed by another sample. Rows were chosen to be rich in hits. Some 1.2% of all compounds tested hit in one or more screens of this group.
SMILES,Fh CTSL1 inh,UBC9 SUMO inh,NSD2 HMT inh,TDP2 inh,TDP2 inh conf
Cc1noc(C)c1S(=O)(=O)N(C)C[C@@H]1OCc2cn(nn2)CCCC(=O)N([C@@H](C)CO)C[C@H]1C,.,.,.,-18.1,.
COc1ccc(C2C(C#N)=C(N)Oc3c2c(-c2ccccc2)nn3-c2ccccc2)c(OC)c1OC (configuration not stated),1.5,-1.3,1.0,68.4*,6.8
CN(C(=O)c1cccs1)c1ccccc1C(=O)O,-1.2,11.9,2.4,42.2*,5.2
COc1cccc(/C=C2\SC(=S)N(CC(=O)N(C)C3CCS(=O)(=O)C3)C2=O)c1 (configuration not stated),-1.1,-4.4,4.5,30.1*,-3.1
CC(C)C(=O)Nc1nnc(SCC(=O)NC2CCCC2)s1,-1.2,-0.9,-5.4,33.1*,-2.8
CCOC(=O)C1CCN(c2cc3c(cc2NC(=O)c2ccccc2Br)n(C)c(=O)n3C)CC1,7.3,.,6.7,25.8*,-0.5
COc1ccc(CNC(=O)c2ccc(CS(=O)(=O)c3ccccc3C)o2)cc1,-4.8,1.3,0.6,25.7*,4.8
CCCCC(Sc1nc(N)c(NC(=O)c2ccco2)c(=O)[nH]1)C(=O)O (configuration not stated),-0.6,13.6,2.1,26.1*,2.0
Cc1ccc(C2C(C#N)=C(N)Oc3n[nH]c(-c4cccs4)c32)s1 (configuration not stated),2.2,37.6,9.2,34.3*,0.4
COc1cc(OC)c(OC)cc1CN1CCN(Cc2ccc(SC)cc2)CC1,3.0,14.9,8.0,24.9*,-0.6
O=C(CN1CCCC1)Nc1ccc2c(c1)CCC2,3.5,15.9,-1.1,27.8*,0.9
N#CC1=C(N)Oc2n[nH]c(-c3ccccc3)c2C1c1cccnc1 (configuration not stated),1.8,9.5,1.0,-2.8,.
CCc1ccc(C(=O)NC(=S)Nc2ccc(N3CCOCC3)cc2)cc1,2.6,-5.5,2.5,3.0,.
CCCc1cc(=O)n2[nH]c(-c3ccccc3)cc2n1,3.4,-9.6,1.1,-4.1,.
CCCC(=O)NC(c1ccc(Cl)cc1)c1ccc2cccnc2c1O (configuration not stated),1.2,-61.0,1.2,-24.9,.
COc1ccc(N2C(=O)CC(Nc3ccc(N4CCOCC4)cc3)C2=O)c(OC)c1 (configuration not stated),2.4,-0.6,4.0,24.6*,6.9
CSc1ccc(CN(C)CC(=O)Nc2ccc(NC(C)=O)cc2)cc1,2.6,9.2,.,-0.3,.
Clc1ccccc1N=Nc1ccccn1,.,.,.,42.2*,26.9*
Cc1[nH]n(-c2ccccc2)c(=O)c1C=NCc1ccncc1,-5.2,15.5,.,26.8*,3.0
O=C1C(Nc2ccccc2)=C(N2CCCCC2)C(=O)c2ccccc21,49.5*,37.9,93.6*,59.1*,57.3*
COCCNC(=O)C1(C)CCCN(C(=O)c2cc(OC)c(OC)c(OC)c2)C1 (configuration not stated),.,.,-1.7,3.1,.
COc1cc(C(C)=O)ccc1OCC(O)CN1CCN(c2ccccn2)CC1 (configuration not stated),0.7,2.4,-0.5,26.3*,-1.1
CCN1CCN(CC(=O)Nc2cc3c(cc2C(C)=O)OCO3)CC1,8.8,7.7,10.3,26.1*,11.8
COC(=O)c1cc2c(c3c4cc(F)ccc4n(S(=O)(=O)c4cccc(C)c4)c13)C(=O)N(Cc1ccco1)C2,.,.,0.0,5.9,.
O=C(Nc1ccon1)Nc1cccc(Cl)c1Cl,-3.2,11.6,.,11.8,.
SMILES,Fh CTSL1 inh,UBC9 SUMO inh,NSD2 HMT inh,TDP2 inh,TDP2 inh conf
Cc1ccccc1C(OCC(O)CN1CCN(CCO)CC1)c1ccccc1 (configuration not stated),-4.1,7.5,0.7,26.6*,7.4
COc1ccc(NS(=O)(=O)c2c(C)cc(C)cc2C)cn1,-4.3,15.9,1.2,-18.2,.
O=[N+]([O-])c1cc([N+](=O)[O-])c2nonc2c1Nc1ccc(O)cc1,0.7,.,37.6,24.6*,6.6
Nc1ccccc1SCC(=O)Nc1ccc(N2CCOCC2)cc1,2.2,13.4,-1.0,28.4*,7.0
N#Cc1ccccc1NC(=O)CSc1n[nH]c(-c2ccco2)n1,-2.4,40.2,2.0,32.3*,-0.1
Cc1ccccc1N1CC(C(=O)Nc2ccc(S(=O)(=O)N3CCCCC3)cc2)CC1=O (configuration not stated),-0.2,-6.5,1.6,25.1*,3.8
O=C1C=C(Nc2ccc(F)cc2)c2ccccc2C1=O,.,.,5.6,19.1,.
COCCn1c(N)c(C#N)c2nc3ccccc3nc21,-0.5,80.8*,9.1,29.9*,15.5
Cc1nnc(N/N=C/c2ccc(Br)cc2)n1N,1.2,4.2,-1.5,73.6*,6.0
COc1ccc(CCNC(=O)c2ccccc2)cc1,-1.8,6.6,-2.5,69.7*,2.1
CN=C(Nc1cc(C)nn1CCC#N)c1ccccc1,-0.2,15.1,-3.0,7.8,.
CN(C)c1ccc2nc3ccc(=O)cc-3sc2c1,.,.,13.4,30.9*,12.6
COc1ccc(CN2C(=O)C(CC(=O)NCc3cccs3)CC(C(=O)N(C)C)=C2C)cc1 (configuration not stated),.,.,.,3.0,.
Cc1ccc(C(=O)N(C)[C@H]2C[C@H]3c4[nH]c5c(-c6cccc(C)c6)cccc5c4CCN3C[C@H]2[C@H](C)O)cc1,.,.,.,1.9,.
CCCCn1[nH]c(-c2ccccc2)cc1=O,-1.9,79.6*,-1.3,47.2*,9.8
COc1ccc(C(C)(O)c2nc(-c3ccc(S(C)(=O)=O)cc3)cs2)cc1 (configuration not stated),.,.,-1.3,14.2,.
Oc1ccc(NC(=S)Nc2ccccc2)cc1,-1.2,8.6,-0.5,24.6*!,-4.0
Cc1[nH]c2ccccc2c1CC(=O)Nc1ccc(Nc2cccnc2)c(-c2ccc(Oc3ccccc3)cc2)c1,.,.,-0.5,-2.8,.
COc1ccc(/C=C2\SC(=S)N(CC(=O)N(C)C3CCS(=O)(=O)C3)C2=O)cc1 (configuration not stated),-3.5,-7.9,8.8,-3.3,.
CN1CCN(C(=O)c2cnc(Cc3c[nH]c4ccccc34)c(I)c2)CC1,.,.,.,4.2,.
COC(=O)[C@]12C[C@H](CC(=O)NCCC(C)C)C(=O)N(Cc3ccc4c(c3)OCO4)C1=C[C@H](COCc1ccccc1)O[C@@H]2C,.,.,.,-2.7,.
Nc1c(C(=O)OCC(=O)NCc2ccccc2)[nH]c(=O)[nH]c1=O,4.8,11.2,-0.4,49.2*,-2.6
CC(=O)NC1=C(Nc2ccc(N(C)C)cc2)C(=O)c2ccccc2C1=O,8.9,-27.2,28.1,-5.8,.
COc1ccc(S(=O)(=O)N2CCN(C(=O)c3ccc4ccccc4n3)CC2)cc1,.,.,1.4,1.9,.
CN(C1=C(N2CCCCC2)C(=O)c2ccccc2C1=O)c1ccccc1,6.9,-4.7,-0.1,35.0*,1.6
O=C(c1cc(COc2cccc3cnccc23)on1)N1CCC(c2ccccc2Cl)C1 (configuration not stated),0.5,.,2.6,25.2*,-0.5
Cc1nnc(SCC(=O)N(C)Cc2ccccc2)[nH]c1=O,7.3,10.1,2.2,43.4*,-5.0
CC(C)(C)OC(=O)N1CCC[C@@H]1C(=O)N1CCC[C@@H]1C(=O)NCc1ccccc1,.,.,.,11.2,.
Cc1cccc(C)c1OCC(=O)NNC(=O)CCCn1c(=O)oc2ccccc21,.,.,-1.8,2.1,.

# Bioassay records: PubChem, several laboratories
